Data on three compounds can be found in article PMC6153967 (CNS Drugs, 2018).

Data set [1] is classed as in vivo, human. Particulars: drug-naïve. The gist of the method:
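CSF came from 64 untreated patients with cognitive deficits (MMSE 15–30). Sampling: lumbar puncture at L3–L5, supine, atraumatic needle, 8–11 a.m. Spun 5 min at 2000 rpm at room temperature, aliquoted into polypropylene, stored at –80 °C. Samples were derivatized with EDC/TFEA for 30 min at room temperature and centrifuged. The supernatant went to LC–MS/MS. Identity was set by retention time and two transition ions against reference standard. LOQ 0.1 ng/ml; range 0.1–1000 ng/ml.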

Data set [2] is classed as in vivo, human. The conditions noted are these: tramiprosate 150 mg BID, week 78. The gist of the method:
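Retrospective lumbar CSF from six patients with AD in the phase III trial, sampled at week 78 of dosing. The metabolite was quantified by a validated LC–MS/MS method in a separate bioanalytical laboratory.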

Data set [3] addresses Recombinant human Aβ42 peptide (Homo sapiens, UniProt P05067). In words: IMS–MS anti-Aβ42 oligomer activity. Particulars: for Inhibition of Aβ42 oligomer formation (in words): 1000:1, 24 h in vitro. Format: biochemical. In outline:
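Recombinant human Aβ42 was reconstituted in LC–MS-grade water as a 5 mg/ml stock and diluted to 22 pmol/µl final. Test compound in water was diluted to […] and 22,000 pmol/µl solutions for 100- and 1000-fold molar excess. Mixtures were incubated at room temperature for 0, 4 and 24 h. Samples were analysed by direct infusion on a traveling-wave IMS Q-TOF: positive sensitivity mode, m/z 500–4000, with drift times used to resolve monomer and oligomers.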

Data set [4] can be described thus: Oral and intravenous pharmacokinetics in Sprague Dawley rats. The data set is classed as in vivo. The conditions noted are these: male, rat, plasma, 10 mg/kg; for Vd: intravenous 10 mg/kg. In outline: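 Fasted male Sprague Dawley rats, n = 3 per group, received test compound in saline orally by gavage (30 mg/kg) or as an IV bolus (10 mg/kg). Serial blood was drawn at 0.25, 0.5, 1, 2, 4, 8 and 24 h into K2EDTA and centrifuged to plasma. Plasma was stored at –80 °C and assayed by LC–MS/MS. Parameters were calculated from mean concentration–time curves.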

Data set [5] can be described thus: Brain penetration after single oral dose in Sprague Dawley rats. The conditions noted are these: oral 30 mg/kg. Format: in vivo, male Sprague Dawley rats. In outline: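 Fasted male Sprague Dawley rats received test compound in saline by oral gavage at 30 mg/kg. Terminal plasma, CSF and brain were taken at 1, 2, 6 and 24 h, three rats per time point. Brains were perfused to remove blood before processing. All matrices were assayed by LC–MS/MS. AUC ratios were derived from mean concentration–time curves.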

For data set [6] the following is noted: ref Alzheon, data on file, cited from earlier work.
For data set [7] the following is noted: cited from earlier work.
For data set [8] the following is noted: tramiprosate phase III NA trial; cited from earlier work.
For data set [9] the following is noted: both phase III trials, subjects receiving active drug; cited from earlier work.

Structures are written as SMILES. Values joined by “and” are separate entries in the source; they are usually repeats but may differ in a detail not shown here. Identical values can stand only once. Like-named read-outs stand apart in the source and are kept apart here.

Recombinant human Aβ42 peptide, sequence (P05067 672-713): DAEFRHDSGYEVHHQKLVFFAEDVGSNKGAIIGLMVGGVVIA

For `O=C(O)CCS(=O)(=O)O` [3-SPA, 3-sulfopropanoic acid], the “Concentration of 3-SPA in CSF, median” value is 1.7 ng/ml and 10.8 nM in data set [1] (all patients); 1.6 ng/ml and 10.4 nM in data set [1] (female); 1.7 ng/ml and 11.1 nM in data set [1] (male). In addition, the “Concentration of 3-SPA in CSF, minimum–maximum” value is 0.6–4.3 ng/ml and 4.2–27.7 nM in [1] (female); 0.8–3.8 ng/ml and 5.5–24.7 nM in [1] (male). Further, the “Concentration of 3-SPA in CSF, mean ± SD” value is 1.7 ± 0.7 ng/ml and 11.2 ± 4.4 nM in data set [1] (female (N 37)); 1.9 ± 0.6 ng/ml and 12.5 ± 4.1 nM in [1] (male (N 27)). For the same compound, the concentration at 78 week in data set [2] (human, CSF, oral, 150 mg BID, Minimum–maximum 3-SPA concentration in CSF) lay within 112 to 232 nM. For the same compound, the “Median 3-SPA concentration in CSF” value in data set [2] is 19.8 ng/ml and 128.6 nM. The “Inhibition of Aβ42 oligomer formation (in words)” value in [3] was “Near complete prevention of formation of Aβ42 oligomers except for pentamers”. Further, the “Aβ42 oligomer species not inhibited” value is “dimers, trimers, and pentamers” in data set [3] (1000:1, after 4 h incubation); “pentamers” in data set [3] (1000:1, after 24 h incubation). In [4], this compound showed a clearance of 45 mL/min/kg. Besides, the Vd was found to be 12.9 L/kg in data set [4] (Vss) and 43.6 L/kg in data set [4] (Vz). In addition, the “Brain/plasma AUC ratio (brain penetration)” value in [5] is recorded as 25.3%. For the same compound, the “Sustained 3-SPA levels (plasma AUC)” value in data set [6] (at 2000 mg/kg ALZ-801 NOAEL, 28-day rat study) is recorded as 180 millimolar (AUC in h × nM).

As a reminder, the NOAEL is the highest tested level that showed no adverse finding. `CC(C)[C@H](N)C(=O)NCCCS(=O)(=O)O` [ALZ-801]: the “Improvement in brain penetration” value in [7] (PK/PD projections using 14C tramiprosate) is reported as ~ 30%. Besides, the NOAEL in [6] (1-month (28-day) rat study) is listed as 2000 mg/kg; in [6] (6-month rat study), 1500 mg/kg.

For the compound `NCCCS(=O)(=O)O` [Tramiprosate, reference compound], the “Inhibition of Aβ42 oligomer formation (in words)” value in data set [3] is “complete inhibition”. The Steady-state brain penetration entry in data set [7] is recorded as “approximately 40%”. Also, the “Estimated mean concentration in the brain” value in [8] was ~ 130 nM. For the same compound, the “Cases of ARIA-E in brain MRI safety analyses” value in data set [9] was “no cases”.
